The results in this text go back to ChEMBL document CHEMBL1132454 (J Med Chem, 1999).

The structures appear in SMILES notation.

T2 sequence (Q9WTR4 whole entry): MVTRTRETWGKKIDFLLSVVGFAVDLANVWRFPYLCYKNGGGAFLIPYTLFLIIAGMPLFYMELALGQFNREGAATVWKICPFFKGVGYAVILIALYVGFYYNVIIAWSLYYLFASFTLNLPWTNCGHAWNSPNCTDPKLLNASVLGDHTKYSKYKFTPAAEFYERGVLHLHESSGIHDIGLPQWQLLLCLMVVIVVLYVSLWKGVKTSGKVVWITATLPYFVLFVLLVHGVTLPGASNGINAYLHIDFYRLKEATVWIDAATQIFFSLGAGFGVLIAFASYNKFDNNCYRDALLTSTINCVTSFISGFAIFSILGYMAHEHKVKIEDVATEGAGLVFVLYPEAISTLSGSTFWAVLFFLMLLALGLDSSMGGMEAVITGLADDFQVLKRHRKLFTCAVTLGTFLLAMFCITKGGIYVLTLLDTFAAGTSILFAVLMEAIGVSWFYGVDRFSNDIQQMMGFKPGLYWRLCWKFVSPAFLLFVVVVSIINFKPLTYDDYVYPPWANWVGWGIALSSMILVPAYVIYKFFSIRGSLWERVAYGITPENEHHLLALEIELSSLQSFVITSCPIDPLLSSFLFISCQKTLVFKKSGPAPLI
T1 sequence (P31652 whole entry): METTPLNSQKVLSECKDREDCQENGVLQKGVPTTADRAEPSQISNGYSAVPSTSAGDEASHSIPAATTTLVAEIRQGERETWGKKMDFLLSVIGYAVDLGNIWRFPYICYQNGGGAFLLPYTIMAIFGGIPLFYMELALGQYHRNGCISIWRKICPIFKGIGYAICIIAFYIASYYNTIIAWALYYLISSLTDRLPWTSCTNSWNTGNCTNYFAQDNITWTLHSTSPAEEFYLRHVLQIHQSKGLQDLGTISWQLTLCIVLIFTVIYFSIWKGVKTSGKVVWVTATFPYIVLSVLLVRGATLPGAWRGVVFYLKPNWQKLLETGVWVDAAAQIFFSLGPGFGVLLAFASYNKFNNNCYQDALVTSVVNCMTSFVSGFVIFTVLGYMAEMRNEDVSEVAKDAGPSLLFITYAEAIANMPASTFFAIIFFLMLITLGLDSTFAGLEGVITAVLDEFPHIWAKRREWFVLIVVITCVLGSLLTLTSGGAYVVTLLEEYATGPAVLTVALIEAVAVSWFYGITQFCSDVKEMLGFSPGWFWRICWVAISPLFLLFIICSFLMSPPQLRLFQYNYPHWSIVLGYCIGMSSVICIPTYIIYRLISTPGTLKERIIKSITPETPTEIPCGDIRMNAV
Sequence of Sigma intracellular receptor 2 (Q5U3Y7 whole entry, looked up): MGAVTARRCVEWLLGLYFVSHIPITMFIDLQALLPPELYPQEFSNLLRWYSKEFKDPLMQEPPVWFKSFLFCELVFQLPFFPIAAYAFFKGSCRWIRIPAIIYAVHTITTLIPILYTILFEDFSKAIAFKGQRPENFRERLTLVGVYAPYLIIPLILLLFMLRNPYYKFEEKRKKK

One test deals with T1, Sodium-dependent serotonin transporter (Rattus norvegicus, UniProt P31652). Kind of test: Binding affinity against Serotonin transporter in male Sprague-Dawley rats using [3H]paroxetine ligand; IA = inactive. Put shortly:
(§1)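 Frozen rat midbrain membranes in 50 mM Tris, 120 mM NaCl, 5 mM KCl pH 7.4; 1.5 mg wet tissue per tube with 0.2 nM [3H]paroxetine, 90 min at room temperature; nonspecific defined with 1 μM citalopram; filtration and scintillation counting.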
In the case of `Clc1ccccc1N1CCN(CCCn2c3ccccc3c3ccccc32)CC1`, the Ki result is recorded as “Not Active”.
On the same count and under the same terms, to `c1ccc(N2CCN(CCCn3c4ccccc4c4ccccc43)CC2)cc1` belongs “Not Active”.

The next test concerns the target T2, Norepinephrine transporter (Rattus norvegicus, UniProt Q9WTR4). The experiment in a line: The compound was tested for binding affinity nisoxatine ligand; IA = inactive. A digest of the protocol:
(§2)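 Rat frontal cortex membranes (male Sprague–Dawley) in 50 mM Tris/120 mM NaCl/5 mM KCl pH 7.4; 8 mg wet tissue with 0.5 nM [3H]nisoxetine, 60 min at 0–4 °C; 1 μM desipramine for nonspecific; filtration, scintillation counting.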
Consider `Clc1ccccc1N1CCN(CCCn2c3ccccc3c3ccccc32)CC1`, for which the Ki result was “Not Active”.

In the next test the target is T2, Norepinephrine transporter. Kind of test: (§3) The compound was tested for binding affinity nisoxatine ligand. A digest of the protocol:
as §2
In the case of `C[C@H]1CN(CCCn2c3ccccc3c3ccccc32)C[C@H](C)N1C`, the Ki is 9.37 µM.
For `C[C@H]1CN(CCCn2c3ccccc3c3ccccc32)C[C@H](C)N1CCCc1ccccc1`, the affinity corresponds to a Ki of 2.49 µM.
The compound `C[C@H]1CN(CCCN(c2ccccc2)c2ccccc2)C[C@H](C)N1` had a Ki of 6.81 µM.
The same measure, in the same setting: under `C[C@H]1CN(CCCN(c2ccccc2)c2ccccc2)C[C@H](C)N1CCCc1ccccc1` stands 3.64 µM; under `C[C@H]1CN(CCCn2c3ccccc3c3cc([N+](=O)[O-])ccc32)C[C@H](C)N1`, 4.58 µM; under `C[C@H]1CN(CCCn2c3ccc(Br)cc3c3cc(Br)ccc32)C[C@H](C)N1`, 1.3 µM.
Same read-out and setting: to `C[C@H]1CN(CCCn2c3ccccc3c3cc(N)ccc32)C[C@H](C)N1` belongs 13.9 µM.
On the same count and under the same terms, to `c1ccc(N2CCN(CCCn3c4ccccc4c4ccccc43)CC2)cc1` belongs 4.12 µM; to `C[C@@H]1CN(CCCn2c3ccccc3c3ccccc32)C[C@H](C)N1` [RIMCAZOLE], 2.16 µM.

In a further test the target is T3, Sodium-dependent dopamine transporter (Rattus norvegicus, UniProt P23977). The experiment in a line: (§4) Binding affinity Sprague-Dawley rats using [3H]WIN-35428 ligand. A digest of the protocol: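 Rat caudate-putamen membranes washed in ice-cold Krebs-HEPES pH 7.4, ~0.3% w/v (150–300 μg protein). Drug added 5 min before 1.5 nM [3H]WIN 35,428; 1 h on ice; filtration.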
T3 sequence (P23977 whole entry): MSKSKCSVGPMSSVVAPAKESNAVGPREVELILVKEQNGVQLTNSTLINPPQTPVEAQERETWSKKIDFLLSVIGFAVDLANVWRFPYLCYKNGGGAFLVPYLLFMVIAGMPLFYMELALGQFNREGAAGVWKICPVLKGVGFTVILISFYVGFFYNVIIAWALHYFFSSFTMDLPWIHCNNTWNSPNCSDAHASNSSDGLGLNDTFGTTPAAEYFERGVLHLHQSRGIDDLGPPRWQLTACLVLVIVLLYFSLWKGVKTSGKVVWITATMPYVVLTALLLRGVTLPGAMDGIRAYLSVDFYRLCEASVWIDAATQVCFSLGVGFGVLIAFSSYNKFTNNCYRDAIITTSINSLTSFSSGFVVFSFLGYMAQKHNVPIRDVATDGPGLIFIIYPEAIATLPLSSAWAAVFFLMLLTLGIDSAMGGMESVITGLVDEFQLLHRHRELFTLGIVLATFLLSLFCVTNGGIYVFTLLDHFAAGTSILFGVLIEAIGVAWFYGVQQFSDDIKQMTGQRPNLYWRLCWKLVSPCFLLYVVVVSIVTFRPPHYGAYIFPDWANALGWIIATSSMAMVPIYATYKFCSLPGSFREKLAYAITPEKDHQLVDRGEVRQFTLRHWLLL
Compound `Clc1ccccc1N1CCN(CCCn2c3ccccc3c3ccccc32)CC1` displayed a Ki of 113 µM.
Same read-out and setting: to `C[C@H]1CN(CCCn2c3ccccc3c3ccccc32)C[C@H](C)N1C` belongs 0.436 µM.
For the compound `C[C@H]1CN(CCCn2c3ccccc3c3ccccc32)C[C@H](C)N1CCCc1ccccc1`, the Ki was 0.263 µM.
With `C[C@H]1CN(CCCN(c2ccccc2)c2ccccc2)C[C@H](C)N1`, the Ki amounted to 0.813 µM.
On the same count and under the same terms, to `C[C@H]1CN(CCCN(c2ccccc2)c2ccccc2)C[C@H](C)N1CCCc1ccccc1` belongs 0.061 µM.
Same read-out and setting: under `C[C@H]1CN(CCCn2c3ccccc3c3cc([N+](=O)[O-])ccc32)C[C@H](C)N1` stands 0.109 µM.
The same measure, in the same setting: under `C[C@H]1CN(CCCn2c3ccc(Br)cc3c3cc(Br)ccc32)C[C@H](C)N1` stands 3.89 µM; under `C[C@H]1CN(CCCn2c3ccccc3c3cc(N)ccc32)C[C@H](C)N1`, 2.4 µM; under `c1ccc(N2CCN(CCCn3c4ccccc4c4ccccc43)CC2)cc1`, 4.93 µM.
With `C[C@@H]1CN(CCCn2c3ccccc3c3ccccc32)C[C@H](C)N1` [RIMCAZOLE], the Ki is 0.224 µM.

Target in a further test: not listed separately
Kind of test: (§5) Binding affinity of Sigma opioid receptor type 1 in Guinea pig brain membranes using [3H]pentazocine ligand. The class given is cell membranes, Membrane. Put shortly: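 Guinea pig brain membranes (minus cerebella), 350–500 μg protein, with 3 nM [3H](+)-pentazocine in 50 mM Tris-HCl pH 8.0 for 120 min at 25 °C. Nonspecific binding with 10 μM haloperidol. Filtration, then overnight extraction and counting. IC50 from curve fit, converted to Ki by Cheng-Prusoff.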
In the case of `C[C@@H]1CN(CCCn2c3ccc(Br)cc3c3cc(Br)cc(Br)c32)C[C@@H](C)N1`, the Ki is > 6 µM.

For the next test, the target named is T2, Norepinephrine transporter. The description is as §3. Put shortly:
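Male Sprague-Dawley rat frontal cortex membranes in 50 mM Tris, 120 mM NaCl, 5 mM KCl, pH 7.4; 8 mg original wet tissue per tube. Incubation with 0.5 nM [3H]nisoxetine for 60 min at 0-4 °C. Nonspecific binding with 1 μM desipramine. Filtration and scintillation counting; Ki from at least three experiments in triplicate.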
Compound `C[C@H]1CN(CCCn2c3ccc([N+](=O)[O-])cc3c3cc([N+](=O)[O-])ccc32)C[C@H](C)N1` returned a Ki of 3.66 µM. This lies in the single-digit micromolar range.
On the same count and under the same terms, under `C[C@@H]1CN(CCCn2c3ccc(Br)cc3c3cc(Br)cc(Br)c32)C[C@@H](C)N1` stands 8.54 µM.

The next test addresses Sigma intracellular receptor 2 (Rattus norvegicus, UniProt Q5U3Y7). The experiment in a line: The compound was tested for binding affinity of Sigma opioid receptor type 2 in rat liver membranes using [3H]DTG ligand. The class given is cell membranes, Membrane. A digest of the protocol: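 σ2 sites: male Sprague–Dawley rat liver membranes (160 μg protein), 5 nM [3H]DTG plus 1 μM dextrallorphan masking σ1, 50 mM Tris-HCl pH 8.0, 120 min at 25 °C; 10 μM haloperidol nonspecific; filtration. IC50 converted to Ki by Cheng–Prusoff.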
`C[C@H]1CN(CCCn2c3ccccc3c3ccccc32)C[C@H](C)N1C` had a Ki of 0.23 µM.
Turning to `C[C@H]1CN(CCCn2c3ccccc3c3ccccc32)C[C@H](C)N1CCCc1ccccc1`, the Ki turned out to be 0.145 µM. This Ki lies about 1.6-fold lower than the previous one.
Same read-out and setting: to `C[C@H]1CN(CCCN(c2ccccc2)c2ccccc2)C[C@H](C)N1` belongs 0.351 µM; to `C[C@H]1CN(CCCN(c2ccccc2)c2ccccc2)C[C@H](C)N1CCCc1ccccc1`, 0.183 µM.
`C[C@H]1CN(CCCn2c3ccccc3c3cc([N+](=O)[O-])ccc32)C[C@H](C)N1` came in with an inhibition constant (Ki) of 0.193 µM.
Turning to `C[C@H]1CN(CCCn2c3ccc(Br)cc3c3cc(Br)ccc32)C[C@H](C)N1`, the Ki came to 0.675 µM.
On to `C[C@H]1CN(CCCn2c3ccccc3c3cc(N)ccc32)C[C@H](C)N1`, for which the Ki amounted to 1.66 µM.

A further test deals with T1, Sodium-dependent serotonin transporter. Kind of test: (§6) Binding affinity against Serotonin transporter in male Sprague-Dawley rats using [3H]paroxetine ligand. Put shortly:
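Male Sprague-Dawley rat midbrain membranes in 50 mM Tris, 120 mM NaCl, 5 mM KCl, pH 7.4; 1.5 mg original wet tissue per tube. Incubation with 0.2 nM [3H]paroxetine for 90 min at room temperature. Nonspecific binding with 1 μM citalopram. Filtration and scintillation counting; Ki from at least three experiments in triplicate.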
As for `C[C@H]1CN(CCCn2c3ccc([N+](=O)[O-])cc3c3cc([N+](=O)[O-])ccc32)C[C@H](C)N1`, the Ki was found to be 1.85 µM.
Regarding `C[C@@H]1CN(CCCn2c3ccc(Br)cc3c3cc(Br)cc(Br)c32)C[C@@H](C)N1`, the affinity, expressed as Ki, was 1.61 µM.

Target in another test: not listed separately
The test is described as §5. The class given is cell membranes, Membrane. Put shortly:
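σ1 sites: guinea pig brain membranes minus cerebella (350–500 μg protein) with 3 nM [3H](+)-pentazocine in 50 mM Tris-HCl pH 8.0, 120 min at 25 °C; 10 μM haloperidol for nonspecific; filtration on polyethyleneimine-soaked filters. IC50 converted to Ki via Cheng–Prusoff.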
Compound `C[C@H]1CN(CCCn2c3ccccc3c3ccccc32)C[C@H](C)N1C` returned an inhibition constant Ki of 0.552 µM. This lies in the sub-micromolar range.
In the case of `C[C@H]1CN(CCCn2c3ccccc3c3ccccc32)C[C@H](C)N1CCCc1ccccc1`, the Ki amounted to 0.104 µM.
Regarding `C[C@H]1CN(CCCN(c2ccccc2)c2ccccc2)C[C@H](C)N1`, the Ki was 0.138 µM. The Ki values of the last two compounds are within 1.5-fold of each other.
With `C[C@H]1CN(CCCN(c2ccccc2)c2ccccc2)C[C@H](C)N1CCCc1ccccc1`, the Ki stood at 0.0972 µM.
Consider `C[C@H]1CN(CCCn2c3ccccc3c3cc([N+](=O)[O-])ccc32)C[C@H](C)N1`, for which the Ki is 0.596 µM.
The same measure, in the same setting: under `C[C@H]1CN(CCCn2c3ccc(Br)cc3c3cc(Br)ccc32)C[C@H](C)N1` stands 4.42 µM; under `C[C@H]1CN(CCCn2c3ccccc3c3cc(N)ccc32)C[C@H](C)N1`, 5.72 µM.

For a further test, the target named is T3, Sodium-dependent dopamine transporter. The test is described as §4. Put shortly:
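Rat caudate-putamen membranes washed in modified Krebs-HEPES buffer, pH 7.4; 150-300 μg protein per tube. Filtration read-out; Ki by nonlinear least-squares fit; at least three independent experiments.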
`C[C@H]1CN(CCCn2c3ccc([N+](=O)[O-])cc3c3cc([N+](=O)[O-])ccc32)C[C@H](C)N1`: the Ki worked out at 174 µM.
Still for that read-out and setting: to `C[C@@H]1CN(CCCn2c3ccc(Br)cc3c3cc(Br)cc(Br)c32)C[C@@H](C)N1` belongs 30.3 µM.

For another test, the target named is T1, Sodium-dependent serotonin transporter. The test is described as §6. A digest of the protocol:
as §1
For the compound `C[C@H]1CN(CCCn2c3ccccc3c3ccccc32)C[C@H](C)N1C`, the affinity, expressed as Ki, was 0.373 µM.
The same measure, in the same setting: under `C[C@H]1CN(CCCn2c3ccccc3c3ccccc32)C[C@H](C)N1CCCc1ccccc1` stands 0.0445 µM; under `C[C@H]1CN(CCCN(c2ccccc2)c2ccccc2)C[C@H](C)N1`, 13.1 µM.
Same read-out and setting: to `C[C@H]1CN(CCCN(c2ccccc2)c2ccccc2)C[C@H](C)N1CCCc1ccccc1` belongs 0.219 µM; to `C[C@H]1CN(CCCn2c3ccccc3c3cc([N+](=O)[O-])ccc32)C[C@H](C)N1`, 1.17 µM; to `C[C@H]1CN(CCCn2c3ccc(Br)cc3c3cc(Br)ccc32)C[C@H](C)N1`, 1.13 µM.
Still for that read-out and setting: under `C[C@H]1CN(CCCn2c3ccccc3c3cc(N)ccc32)C[C@H](C)N1` stands 2.1 µM; under `C[C@@H]1CN(CCCn2c3ccccc3c3ccccc32)C[C@H](C)N1` [RIMCAZOLE], 0.825 µM.

In another test the target is T3, Sodium-dependent dopamine transporter. Kind of test: Inhibition of Dopamine uptake in male Sprague-Dawley rats using [3H]DA ligand.
In turn, `Clc1ccccc1N1CCN(CCCn2c3ccccc3c3ccccc32)CC1` returned an IC50 of 2.77 µM.
Same read-out and setting: to `C[C@H]1CN(CCCn2c3ccccc3c3ccccc32)C[C@H](C)N1C` belongs 0.472 µM; to `C[C@H]1CN(CCCn2c3ccccc3c3ccccc32)C[C@H](C)N1CCCc1ccccc1`, 0.639 µM.
In turn, `C[C@H]1CN(CCCN(c2ccccc2)c2ccccc2)C[C@H](C)N1` displayed an IC50 of 1.06 µM. Against the preceding compound, the IC50 is about 1.7-fold higher.
On the same count and under the same terms, to `C[C@H]1CN(CCCN(c2ccccc2)c2ccccc2)C[C@H](C)N1CCCc1ccccc1` belongs 0.0366 µM; to `C[C@H]1CN(CCCn2c3ccccc3c3cc([N+](=O)[O-])ccc32)C[C@H](C)N1`, 0.111 µM; to `C[C@H]1CN(CCCn2c3ccc([N+](=O)[O-])cc3c3cc([N+](=O)[O-])ccc32)C[C@H](C)N1`, 3.67 µM.
On the same count and under the same terms, under `c1ccc(N2CCN(CCCn3c4ccccc4c4ccccc43)CC2)cc1` stands 1.82 µM; under `C[C@@H]1CN(CCCn2c3ccccc3c3ccccc32)C[C@H](C)N1` [RIMCAZOLE], 0.14 µM.
